ChEMBL document CHEMBL1649480, “Farnesol-induced apoptosis in Candida albicans” (2009)
Activity calls are given as the source filed them. The rule behind the calls is not given here.

Tests used:
[1] = system: Candida albicans; assay: Upregulation of Coproporphyrinogen III oxidase expression in Candida albicans SC5314 at 200 uM after 24 hrs by MALDI-TOF MS; format: functional, organism-based
Method in brief: (§1)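 Overnight YNB-glucose SC5314 culture, PBS-washed, adjusted to OD600 0.1 and treated 24 h with 40 or 200 μM farnesol (methanol in controls). Proteomes were compared with untreated cells by 2D SDS-PAGE and MALDI-TOF MS, searched against NCBI nonredundant database. Spots were counted as changed at ≥1.5-fold in three independent experiments.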

[2] = system: Candida albicans; assay: Increase in MCA1 expression in Candida albicans SC5314 at 5 mM after 4 hrs by quantitative PCR analysis
[3] = system: Candida albicans; assay: Downregulation of G-beta-like protein expression in Candida albicans SC5314 at 40 uM after 24 hrs by MALDI-TOF MS; format: functional, organism-based; method in brief: as §1
[4] = system: Candida albicans; assay: Induction of apoptosis in Candida albicans SC5314 assessed as cell death level at 200 uM after 3 hrs by Fluorescence analysis; format: functional
Method in brief: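 Washed, OD600 0.1 SC5314 cells (overnight culture at 30°C in YNB pH 7.0 with 50 mM glucose) exposed 3 h to farnesol, with methanol vehicle and H2O2 controls. Stained 30 min in the dark with a mix of dichlorodihydrofluorescein diacetate, propidium iodide and calcofluor white, then PBS-washed. Confocal imaging; red propidium iodide-stained cells scored as a percentage of all cells.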

[5] = system: Candida albicans; assay: Induction of ROS accumulation in mitochondria of Candida albicans SC5314 at 200 uM after 3 hrs by Fluorescence analysis; format: functional
Method in brief: (§2)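 Cells were exposed 3 h to 40, 100 or 200 μM farnesol, with methanol control and H2O2 positive control. Washed cells were stained 30 min in the dark with a mix of dichlorodihydrofluorescein diacetate, propidium iodide and calcofluor white, then washed and viewed by confocal microscopy. % green (ROS) cells of all cells was scored, with red (necrotic) cells scored separately.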

[6] = system: Candida albicans; assay: Downregulation of Putative stress response protein expression in Candida albicans SC5314 at 40 uM after 24 hrs by MALDI-TOF MS; format: functional, organism-based; method in brief: as §1
[7] = system: Candida albicans; assay: Induction of ROS accumulation in mitochondria of Candida albicans SC5314 at 40 uM after 3 hrs by Fluorescence analysis; format: functional; method in brief: as §2
[8] = system: Candida albicans; assay: Downregulation of Riboflavin synthase expression in Candida albicans SC5314 at 40 uM after 24 hrs by MALDI-TOF MS; format: functional, organism-based; method in brief: as §1
[9] = system: Candida albicans; assay: Increase in MCA1 expression in Candida albicans SC5314 at 2.5 mM after 4 hrs by quantitative PCR analysis
[10] = system: Candida albicans; assay: Induction of apoptosis in Candida albicans SC5314 at 200 uM after 24 hrs by TUNEL assay; format: functional
Method in brief: (§3)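 After 24 h in farnesol (40, 100, 200 μM), cells were PBS-washed, fixed in 4% paraformaldehyde (pH 7.4) 1 h at 20°C, and permeabilized 2 min on ice. They were labeled with 9:1 label:enzyme TUNEL mix 1 h at 37°C in the dark and examined by fluorescence microscopy at 515–565 nm. Flow cytometry counted % positive of 30,000 gated cells, gates set by no-enzyme and DNase-treated controls.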

[11] = system: Candida albicans; assay: Upregulation of Branched chain amino acid transaminase expression in Candida albicans SC5314 at 40 uM after 24 hrs by MALDI-TOF MS; format: functional, organism-based; method in brief: as §1
[12] = system: Candida albicans; assay: Upregulation of Heat shock protein 70 expression in Candida albicans SC5314 at 40 uM after 24 hrs by MALDI-TOF MS; format: functional, organism-based; method in brief: as §1
[13] = system: Candida albicans; assay: Upregulation of Phosphoglycerate mutase expression in Candida albicans SC5314 at 200 uM after 24 hrs by MALDI-TOF MS; format: functional, organism-based
Method in brief: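 SC5314 grown overnight at 30°C, 120 rpm, in yeast nitrogen base (pH 7.0) with 50 mM glucose. Cells were washed in PBS and adjusted to OD600 0.1, then treated 24 h with farnesol from a methanol dilution; controls received methanol. Proteomes of treated and untreated cells were compared by 2-D SDS-PAGE and MALDI-TOF MS, with ProFound searches of the NCBI nonredundant database. Spots changed at least 1.5-fold in three independent experiments were counted.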

[14] = system: Candida albicans; assay: Upregulation of Heat shock protein 90 homologue expression in Candida albicans SC5314 at 40 uM after 24 hrs by MALDI-TOF MS; format: functional, organism-based; method in brief: as §1
[15] = system: Candida albicans; assay: Upregulation of Alanine/arginine aminopeptidase expression in Candida albicans SC5314 at 40 uM after 24 hrs by MALDI-TOF MS; format: functional, organism-based; method in brief: as §1
[16] = system: Candida albicans; assay: Upregulation of Aryl-alcohol dehydrogenase expression in Candida albicans SC5314 at 40 uM after 24 hrs by MALDI-TOF MS; format: functional, organism-based; method in brief: as §1
[17] = system: Candida albicans; assay: Down regulation of in MCA1 expression in Candida albicans SC5314 at 40 uM after 4 hrs by quantitative PCR analysis; format: functional, organism-based
Method in brief: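 Log-phase SC5314 exposed 4 h to farnesol (methanol vehicle control). cDNA diluted 1:20 and run in SYBR green real-time PCR: 15 min 95°C, then 35 cycles of 95°C 1 min, 58°C 30 s, 72°C 30 s, with a melt curve check. MCA1 level was calculated by 2^−ΔΔCT against ACT1 and RPP2B reference genes.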

[18] = system: Candida albicans; assay: Downregulation of Pyruvate kinase expression in Candida albicans SC5314 at 200 uM after 24 hrs by MALDI-TOF MS; format: functional, organism-based; method in brief: as §1
[19] = system: Candida albicans; assay: Induction of apoptosis in Candida albicans SC5314 assessed as mitochondrial degradation at 40 uM after 3 hrs by Fluorescence analysis; format: functional
Method in brief: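 Farnesol-exposed SC5314 (40, 100, 200 μM; methanol control, H2O2 positive control) stained with a MitoPT mitochondrial permeability transition dye per kit instructions. Cells imaged by confocal microscopy: red mitochondrial aggregates in healthy cells, dispersed green signal in apoptotic cells. Percentage of cells with degradation was recorded.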

[20] = system: Candida albicans; assay: Induction of apoptosis in Candida albicans SC5314 assessed as activation of caspase activity at 200 uM after 3 hrs by Fluorescence analysis; format: functional
Method in brief: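 Active caspases in farnesol-exposed cells (40, 100, 200 μM; methanol control, H2O2 positive control) were detected with a FLICA kit per manufacturer. Cells were examined by confocal microscopy, with green-fluorescing cells counted as caspase-positive and unstained cells as nonapoptotic. Percentage of positive cells was recorded.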

[21] = system: Candida albicans; assay: Increase in MCA1 expression in Candida albicans SC5314 at 40 uM after 4 hrs by quantitative PCR analysis; format: functional
Method in brief: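 Log-phase SC5314 cells were used, pregrown overnight at 30°C and 120 rpm in yeast nitrogen base (pH 7.0) with 50 mM glucose, washed in PBS and set to OD600 0.1. Farnesol (methanol stock) was given for 4 h, with methanol-matched untreated controls. SYBR green qPCR ran 35 cycles with 58°C annealing and a melt-curve check. MCA1 was calculated by 2^−ΔΔCT against ACT1 and RPP2B.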

[22] = system: Candida albicans; assay: Induction of apoptosis in Candida albicans SC5314 at 40 uM after 24 hrs by TUNEL assay; format: functional; method in brief: as §3
[23] = system: Candida albicans; assay: Downregulation of Heat shock protein 60 expression in Candida albicans SC5314 at 200 uM after 24 hrs by MALDI-TOF MS; format: functional, organism-based; method in brief: as §1

## CC(C)=CCC/C(C)=C/CC/C(C)=C/CO [FARNESOL]
[1]
  Activity: Active
[2]
  Activity: Active
[3]
  Activity: Active
[4]
  Activity: 35%
[5]
  Activity: 65%
[6]
  Activity: Active
[7]
  Activity: 26%
[8]
  Activity: Active
[9]
  Activity: Active
[10]
  Activity: 14.5%
[11]
  Activity: Active
[12]
  Activity: Active
[13]
  Activity: Active
[14]
  Activity: Active
[15]
  Activity: Active
[16]
  Activity: Active
[17]
  Activity: inactive
[18]
  Activity: Active
[19]
  Activity: 90%
[20]
  Activity: 84%
[21]
  fold change (FC): 3
[22]
  Activity: 2%
[23]
  Activity: Active
